Test [1] has as its system Mycobacterium tuberculosis variant bovis. Kind of test: Bactericidal activity against Mycobacterium bovis BCG ATCC 35734 assessed as reduction on colony forming unit at 15 uM measured upto 14 days by time killing assay. The class given is functional, organism-based. To be noted: time <= 14.0 day.
The test system is the same in test [2]. Description: Induction of oxidative stress Mycobacterium bovis BCG ATCC 35734 expressing pfurA-RFP assessed as activation of pfurA at 0.5 to 2 times MIC90 measured after 24 hrs by fluorescence assay. In kind it is functional, organism-based. In short, it runs like this:
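BCG carrying an integrated pfurA-mCherry reporter (kanamycin-selected). […] Red fluorescence (Ex 587/Em 630 nm) normalized to OD600. INH negative control.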

Test [3] has the same test system. Kind of test: Antimycobacterial activity against Mycobacterium bovis BCG ATCC 35734 assessed as increase in ROS level at 0.175 to 0.64 uM incubated for 2 hrs by CellROX green reagent fluorescence assay. The class given is functional, organism-based. The conditions noted are these: dose 0.175-0.64 µM, DDE = dose-dependent effect. In short, it runs like this:
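CellROX Green then added to 10 μM final, followed by 30 min at 37°C in the dark. Readout is green fluorescence (Ex 485/Em 520 nm) normalized to OD600. Naphthoquinone positive control, INH negative control.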

The test system is the same in test [4]. Kind of test: Antimycobacterial activity against Mycobacterium bovis BCG ATCC 35734 assessed as inhibition of bacterial growth by two-fold serial broth dilution method. The class given is functional. In a few lines: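 BCG grown at 37°C in 7H9 broth with 0.05% Tween-80, 0.5% glycerol and 10% ADC. Broth dilution method. MIC50/MIC90 are the concentrations giving 50%/90% growth inhibition versus untreated drug-free controls.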

The test system is the same in test [5]. Description: Bactericidal activity against Mycobacterium bovis BCG ATCC 35734 assessed as reduction on colony forming unit at 5 uM measured after 8 days by time killing assay. The class given is functional, organism-based. The conditions noted are these: time 8.0 day.

Activity calls are given as the source filed them. The calls are words filed in the database; no cut-off is given here.

Among the data in ChEMBL document CHEMBL5104224, “Alkyltriphenylphosphonium turns naphthoquinoneimidazoles into potent membrane depolarizers against mycobacteria” (RSC Med Chem, 2022) are Activity and MIC90 values, retold here.

For `NNC(=O)c1ccncc1`, the result in test [1] was Active. For the molecule `CCCCCCCCn1c2c([n+](CCCC)c1C)C(=O)c1ccccc1C2=O.[Br-]`, in test [2], the outcome was Active. In addition, the Activity result in test [3] was “Dde”. For the molecule `Cc1nc2c(n1CCCCCCCCCCC[P+](c1ccccc1)(c1ccccc1)c1ccccc1)C(=O)c1ccccc1C2=O`, the MIC90 (as a rule, the lowest concentration that inhibits either 90% of growth or 90% of the strains tested, depending on the study) in test [4] is 0.8 µM. For `Cc1nc2c(n1CCCCCCCCC[P+](c1ccccc1)(c1ccccc1)c1ccccc1)C(=O)c1ccccc1C2=O`, the outcome in test [5] was Active.

`CCCCn1c2c([n+](C3CCC4(CCCCC4)CC3)c1C)C(=O)c1ccccc1C2=O.[Br-]`: the result in test [2] was Active. For the same molecule, the Activity entry in test [3] was “Dde”.
